The values below come from ChEMBL document CHEMBL1129541, “Synthesis and DNA interactions of benzimidazole dications which have activity against opportunistic infections” (J Med Chem, 1996).

For assay [1], the system named is Nucleic Acid. Description: Thermal melting temperature determined for (dG-C)4 at a concentration of 3*10e-6 M base pairs at a ratio of 0.6 compound per base pair. In kind it is nucleic-acid assay. The method in brief:
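d(G-C)4 at 3×10^-6 M in duplex, in MES buffer (0.01 M MES, 1×10^-3 M EDTA, pH 6.2) with 0.1 M NaCl. Compound at 0.6 per base pair. The UV absorbance melting curve is recorded in 1 cm quartz cells, with temperature monitored by a thermistor in a reference cuvette.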

The subject of assay [2] is Nucleic Acid. Briefly: Thermal melting temperature for poly(A).poly(U) at a concentration of 5*10e-5) M base pairs at a ratio of 0.6 compound per base pair. In kind it is nucleic-acid assay. The method in brief: (§1)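 Polymers at 5×10^-5 M base pairs in MES buffer (0.01 M MES, 1×10^-3 M EDTA, pH 6.2) with 0.1 M NaCl. Compound at 0.6 per base pair. Samples are in 1 cm reduced-volume quartz cells. UV absorbance melting curves are recorded, with temperature followed by a thermistor in a reference cuvette.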

Assay [3] concerns Nucleic Acid. Description: Thermal melting temperature determined for poly(dA).poly(dT) at a concentration of 5*10e-5) M base pairs at a ratio of 0.6 compound per base pair. In kind it is nucleic-acid assay. The essentials: as §1
The test system of assay [4] is Nucleic Acid. Description: Binding constant for the sequence d(CGGAATTCGCG)2. Also on record: unit not given here.
Assay [5] concerns Nucleic Acid. Briefly: Thermal melting temperature for (dCGCGAATTCGCG)2 at a concentration of 3*10e-6 M base pairs at a ratio of one compound per oligomer duplex.

In the case of `c1cc2[nH]c(-c3ccc4[nH]c(CCCCc5nc6cc(-c7nc8cc(C9=NCCN9)ccc8[nH]7)ccc6[nH]5)nc4c3)nc2cc1C1=NCCN1`, the ΔTm is 0 in the assay with Nucleic Acid [1], 0 in the assay with Nucleic Acid [2], > 26 in the assay with Nucleic Acid [3] and 20.8 with Nucleic Acid [5]. This compound returned a K in the assay on Nucleic Acid [4] of 3.1e+08.
As to `N=C(N)c1ccc2nc(Cc3nc4ccc(C(=N)N)cc4[nH]3)[nH]c2c1`, the ΔTm in the assay with Nucleic Acid [1] is 0; in the assay with Nucleic Acid [2], -0.8; in the assay on Nucleic Acid [3], 4.9; with Nucleic Acid [5], 2.8. This compound registered a K in the assay with Nucleic Acid [4] of 930000.
Take `N=C(N)c1ccc2[nH]c(/C=C/c3nc4cc(C(=N)N)ccc4[nH]3)nc2c1`: the ΔTm was -1.5 in the assay with Nucleic Acid [1], 0 in the assay with Nucleic Acid [2], > 26 in the assay with Nucleic Acid [3] and 22.8 with Nucleic Acid [5]. Moreover, the K in the assay on Nucleic Acid [4] worked out at 5.3e+08.
Consider `N=C(N)c1ccc(OCCCCCOc2ccc(C(=N)N)cc2)cc1`, for which the ΔTm is 0 with Nucleic Acid [1], 0 in the assay with Nucleic Acid [2], 12.8 in the assay on Nucleic Acid [3] and 4.8 with Nucleic Acid [5]. Also, the K with Nucleic Acid [4] was found to be 2.3e+06.
`c1cc2[nH]c(CCCCc3nc4cc(C5=NCCN5)ccc4[nH]3)nc2cc1C1=NCCN1`: the ΔTm with Nucleic Acid [1] is 0.5; in the assay with Nucleic Acid [2], -1.5; in the assay with Nucleic Acid [3] it was 25.5; in the assay on Nucleic Acid [5] it was 7.1. In addition, in the assay with Nucleic Acid [4], the K worked out at 5.2e+06.
Consider `N=C(N)c1ccc2[nH]c(CCCCc3nc4cc(C(=N)N)ccc4[nH]3)nc2c1`, for which the ΔTm was 0.5 in the assay on Nucleic Acid [1], -0.6 with Nucleic Acid [2], 24.4 with Nucleic Acid [3] and 10 in the assay on Nucleic Acid [5]. Besides, in the assay on Nucleic Acid [4], the K was determined as 1.3e+07.
In the same order, the values of `c1cc2[nH]c(CCc3nc4cc(C5=NCCN5)ccc4[nH]3)nc2cc1C1=NCCN1` are 0.7, 0.9, > 26, 16.4 and 8.8e+07.
Take `N=C(N)c1ccc2[nH]c(CCc3nc4cc(C(=N)N)ccc4[nH]3)nc2c1`: the ΔTm is 0.75 in the assay on Nucleic Acid [1], -1.1 with Nucleic Acid [2], > 26 in the assay with Nucleic Acid [3] and 15.9 in the assay with Nucleic Acid [5]. The compound further returned a K with Nucleic Acid [4] of 7.6e+07.
For `c1cc2[nH]c(-c3ccc4[nH]c(CCc5nc6cc(-c7nc8cc(C9=NCCN9)ccc8[nH]7)ccc6[nH]5)nc4c3)nc2cc1C1=NCCN1`, the ΔTm is 0 in the assay on Nucleic Acid [1], 0 in the assay with Nucleic Acid [2], > 26 in the assay with Nucleic Acid [3] and 28.5 in the assay with Nucleic Acid [5]. Further, the K in the assay with Nucleic Acid [4] is 2e+09.
With `N=C(N)c1ccc2[nH]c(-c3ccc4[nH]c(CCCCc5nc6cc(-c7nc8cc(C(=N)N)ccc8[nH]7)ccc6[nH]5)nc4c3)nc2c1`, the ΔTm is 0 in the assay on Nucleic Acid [1], 0 in the assay with Nucleic Acid [2], > 26 in the assay on Nucleic Acid [3] and 22.2 in the assay with Nucleic Acid [5]. In the assay on Nucleic Acid [4], the K stood at 4.5e+08.
Consider `c1cc2[nH]c(Cc3nc4cc(C5=NCCN5)ccc4[nH]3)nc2cc1C1=NCCN1`, for which the ΔTm in the assay with Nucleic Acid [1] was 0; in the assay on Nucleic Acid [2] it was -0.6; in the assay on Nucleic Acid [3] it was 5.7; in the assay on Nucleic Acid [5] it was 2.8. In the assay on Nucleic Acid [4], this compound came in with a K of 930000.
For the compound `N=C(N)c1ccc(-c2cc3ccc(C(=N)N)cc3[nH]2)cc1`, the ΔTm is 2.5 in the assay on Nucleic Acid [1], 3.9 in the assay on Nucleic Acid [2], > 26 with Nucleic Acid [3] and 22.2 in the assay with Nucleic Acid [5]. Also, in the assay with Nucleic Acid [4], the K was found to be 4.5e+08.
